For series [1], the system named is Eastern equine encephalitis virus. Kind of series: Antiviral activity against eastern equine encephalitis virus infected in African green monkey Vero 76 cells assessed as virus induced cytopathic effect measured after 48 hrs. Type of series: functional, organism-based. Particulars: Vero 76, 48 h. In general terms: Damage to the host cells serves as the signal in cytopathic effect assays.

For series [2], the system named is Venezuelan equine encephalitis virus. Description: Antiviral activity against Venezuelan equine encephalitis virus infected in African green monkey Vero 76 cells assessed as virus induced cytopathic effect measured after 48 hrs. The series is classed as functional, organism-based. Particulars: Vero 76, 48 h.
The subject of another series is Vero 76. Kind of series: Cytotoxicity against African green monkey Vero 76 assessed as reduction in cell viability measured after 72 hrs. The series is classed as cell-based. Particulars: chlorocebus sabaeus, vero 76, 72 h. The essentials:
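Uninfected Vero 76 cells were exposed to compound, and viability was assessed 72 h post-treatment.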

Series [3] deals with Eastern equine encephalitis virus. Kind of series: Antiviral activity against eastern equine encephalitis virus infected in African green monkey Vero 76 cells assessed as reduction on virus yield at 5 uM after 18 hrs of post infection. Type of series: functional.
Series [4] relates to Venezuelan equine encephalitis virus. Description: Antiviral activity against Venezuelan equine encephalitis virus infected in African green monkey Vero 76 cells assessed as reduction on virus yield at 5 uM after 18 hrs of post infection. The series is classed as functional.
Series [5] has the same test system. Kind of series: Antiviral activity against Venezuelan equine encephalitis virus co-culture with brain Primary neuron cells HNC001 as reduction on virus titre at 1 uM in Vero 76 cells measured after 18 hrs by TCID50-MTT assay. The series is classed as functional, organism-based. (In general: Formazan colour is commonly taken as a measure of viable cells.)
The subject of series [6] is Eastern equine encephalitis virus. Kind of series: Antiviral activity against Eastern equine encephalitis virus co-culture with brain Primary neuron cells HNC001 as reduction on virus titre at 5 uM in Vero 76 cells measured after 18 hrs by TCID50-MTT assay. The series is classed as functional, organism-based.
Series [7] concerns Venezuelan equine encephalitis virus. Kind of series: Antiviral activity against Venezuelan equine encephalitis virus co-culture with brain Primary neuron cells HNC001 as reduction on virus titre at 5 uM in Vero 76 cells measured after 18 hrs by TCID50-MTT assay. The series is classed as functional, organism-based.
Series [8] concerns Eastern equine encephalitis virus. Kind of series: Antiviral activity against Eastern equine encephalitis virus co-culture with brain Primary neuron cells HNC001 as reduction on virus titre at 1 uM in Vero 76 cells measured after 18 hrs by TCID50-MTT assay. Type of series: functional, organism-based.
The nature of series [9]: Metabolic stability in CD-1 mouse liver microsomes assessed as half life measured at 60 mins in presence of NADPH by LC-MS/MS analysis. Type of series: ADME, Microsome. Particulars: 1 h. The essentials:
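Half-life was determined from stability in CD-1 mouse liver microsomes.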
Background: Microsomes from liver hold many membrane-bound enzymes, among them those of drug oxidation.

Series [10] in a line: Aqueous solubility of compound at pH 7.4 measured after 1460 min by HPLC analysis. Type of series: physicochemical. The conditions noted are these: buffer. The essentials: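 Kinetic solubility was measured in aqueous PBS buffer at pH 7.4.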

Each structure is given as a SMILES string. ≈ marks a conversion by molar mass, not a printed value. Calls of active or inactive are those of the source. The calls are words filed in the database; no cut-off is given here.

Usually EC50 stands for the concentration at which the effect is half-maximal. For `COc1ccc(N2C(=O)c3cc([N+](=O)[O-])ccc3N=C3[C@H]2N(C)[C@H]2CCCC[C@@H]2N3C)cc1`, the values for the concentration giving a half-maximal response (EC50) in series [1] and in [2] were 3.8 µM and 5.6 µM, respectively.

The term CC50 denotes the concentration that lowers cell viability or growth by half. As for `COc1ccc(N2C(=O)c3cc(C#N)cc(Br)c3N=C3C2N(C)CCN3C)cc1F` (configuration not stated), the half-maximal effective concentration (EC50) in series [1] was 3.2 µM; in series [2] it was 4.1 µM. The 50% cytotoxic concentration (CC50) in the series with Vero 76 is over 30 µM.

For `COc1ccc(N2C(=O)c3cc([N+](=O)[O-])ccc3N=C3C2N(Cc2ccccc2)CCN3C)cc1` (configuration not stated), the EC50 was 3.2 µM in [1] and 3 µM in [2]. The CC50 in the series with Vero 76 was over 30 µM.

For `CN1CCN(C)C2C1=Nc1ccc([N+](=O)[O-])cc1C(=O)N2c1ccc(F)cc1` (configuration not stated), the Activity is given as 6.1 in series [3] and 2.9 in series [4]. Besides, the EC50 in series [1] amounted to 0.11 µM; in [2] it was 0.15 µM. Also, the 50% cytotoxic concentration (CC50) in the series with Vero 76 is over 30 µM.

For `COc1ccc(N2C(=O)c3cc([N+](=O)[O-])ccc3N=C3[C@@H]2N(C)[C@@H]2CCCC[C@H]2N3C)cc1`, the EC50 turned out to be 4.5 µM in [1] and 4.7 µM in series [2]. In the series with Vero 76, the CC50 was over 30 µM.

As for `COc1ccc(N2C(=O)c3cc(C#N)cc(N4CCOCC4)c3N=C3C2N(C)CCN3C)cc1F` (configuration not stated), the Activity in [3] is 4; in series [4], 2.5. Further, the 50% effective concentration (EC50) in series [1] was 1.9 µM; in series [2], 2.5 µM. The CC50 in the series on Vero 76 was over 30 µM.

For the compound `CN1CCN(C)C2C1=Nc1ccc(F)cc1C(=O)N2c1ccccc1` (configuration not stated), the concentration for a half-maximal effect (EC50) in series [1] and in series [2] was over 30 µM each time. The CC50 in the series with Vero 76 was over 30 µM.

With `COc1ccc(N2C(=O)c3cc(C#N)cc(-c4ccc(C)nc4)c3N=C3[C@H]2N(C)CCN3C)cc1F`, the outcome in series [5] and in series [8] was inactive. Also, the Activity in [3] is listed as 5.2; in series [4], 6.1. Besides, the result in [6] and in series [7] was Active. Also, the figures for the EC50 in series [1] and in [2] were 0.3 µM and 0.5 µM, respectively.

For the compound `CN1CCN(C)C2C1=Nc1ccc([N+](=O)[O-])cc1C(=O)N2c1ccccc1` (configuration not stated), the figures for the Activity in series [3] and in [4] were 5.7 and 2.6, respectively. Moreover, the CC50 in the series with Vero 76 was over 30 µM. In addition, the EC50 in series [2] stood at 0.12 µM.

Consider `CN1CCN(C)C2C1=Nc1ccc(C#N)cc1C(=O)N2c1ccccc1` (configuration not stated), for which the EC50 in series [1] was found to be 4.4 µM; in series [2] it was 7 µM. For the same compound, the CC50 with Vero 76 was over 30 µM.

Consider `COc1cccc(N2C(=O)c3cc([N+](=O)[O-])ccc3N=C3C2N(C)CCN3C)c1` (configuration not stated), for which the Activity was 5.7 in series [3] and 2.4 in series [4]. Also, the EC50 in series [1] was 0.5 µM; in [2] it was 0.53 µM. For the same compound, the cytotoxic concentration (CC50) in the series with Vero 76 is over 30 µM.

Usually solubility (kinetic) stands for solubility judged after dilution from a stock solution rather than from solid. With `COc1ccc(N2C(=O)c3cc([N+](=O)[O-])ccc3N=C3C2N(C)CCN3C)cc1` (configuration not stated), the Activity in series [3] is 7.9; in [4], 5.5. Also, the result in [6] and in series [7] was Active. The EC50 in series [1] was determined as 0.033 µM. The t1/2 in series [9] came out at 10 min. In the series on Vero 76, the CC50 was over 30 µM. Also, the solubility (kinetic) at 24.33 h in series [10] amounted to 0.7 µM (≈ 0.277 µg/mL).

Turning to `COc1ccc(N2C(=O)c3cc(C#N)ccc3N=C3C2N(C)CCN3C)cc1` (configuration not stated), the results for the EC50 in [1] and in series [2] were 2.5 µM and 4.2 µM, respectively. Moreover, in the series with Vero 76, the CC50 was over 30 µM.

Take `COc1ccc(N2C(=O)c3cc(C#N)cc(-c4ccc(C)nc4)c3N=C3C2N(C)CCN3C)cc1F` (racemic): the outcome in series [5] and in series [8] was inactive. For the same compound, the Activity in series [3] was 6.9; in series [4], 5.2. In addition, the result in [6] and in series [7] was Active. For the same compound, the concentration giving a half-maximal response (EC50) amounted to 0.16 µM in [1] and 0.24 µM in series [2]. The t1/2 in series [9] amounted to 45 min. Besides, the half-maximal cytotoxic concentration (CC50) in the series with Vero 76 is 23.3 µM. Moreover, the solubility (kinetic) at 24.33 h in [10] turned out to be 2 µM (≈ 0.969 µg/mL).

Consider `COc1ccc(N2C(=O)c3cc(C#N)cc(-c4ccc(C)nc4)c3N=C3[C@@H]2N(C)CCN3C)cc1F`, for which the outcome in series [5] and in [8] was inactive. Besides, the Activity was determined as 5.9 in series [3] and 2.7 in series [4]. In addition, the outcome in series [6] and in series [7] was Active. Moreover, the EC50 stood at 0.26 µM in [1] and 0.33 µM in [2]. In addition, in the series with Vero 76, the CC50 was over 30 µM.

In the case of `CN1CCN(C)C2C1=Nc1cc([N+](=O)[O-])ccc1C(=O)N2c1ccccc1` (configuration not stated), the EC50 in series [1] and in [2] was over 30 µM each time. For the same compound, in the series on Vero 76, the 50% cytotoxic concentration (CC50) is over 30 µM.

Turning to `COc1ccc(N2C(=O)c3cc([N+](=O)[O-])ccc3N=C3C2N(C2CCCCC2)CCN3C)cc1` (configuration not stated), the EC50 in series [1] amounted to 6.2 µM; in series [2], 7 µM. The CC50 in the series on Vero 76 is over 30 µM.

Regarding `COc1ccc(N2C(=O)c3cc([N+](=O)[O-])ccc3N=C3C2N(C)CCN3C)cc1F` (configuration not stated), the Activity was determined as 7.7 in series [3] and 3.7 in series [4]. The outcome in [6] and in series [7] was Active. Further, in series [9], the t1/2 amounted to 10 min. Further, the half-maximal cytotoxic concentration (CC50) in the series on Vero 76 was over 30 µM. Besides, the EC50 in series [2] was determined as 0.048 µM. The solubility (kinetic) at 24.33 h in series [10] worked out at 0.5 µM (≈ 0.207 µg/mL).

Turning to `COc1ccc(N2C(=O)c3cc([N+](=O)[O-])ccc3N=C3C2N(Cc2ccccc2)CCN3Cc2ccccc2)cc1` (configuration not stated), the concentration for a half-maximal effect (EC50) came to 13.8 µM in [1] and 19.8 µM in [2]. Further, the CC50 in the series with Vero 76 was over 30 µM.

The values above are taken from ChEMBL document CHEMBL5036385, “Piperazinobenzodiazepinones: New Encephalitic Alphavirus Inhibitors via Ring Expansion of 2-Dichloromethylquinazolinones” (ACS Med Chem Lett, 2022).
